What was measured:
human FXIIa = target: T1, human FXIIa (Homo sapiens, UniProt P00748); test: Direct inhibition of human FXIIa, chromogenic substrate hydrolysis assay; format: biochemical; details: for DeltaY (efficacy of inhibition) / HS (Hill slope): pH 7.4, 37 °C; for DeltaY (efficacy of inhibition) / HS (Hill slope) / IC50: ± 1 S.E.; for IC50: Tris-HCl buffer pH 7.4, 37 °C
T1 sequence (P00748 20-615): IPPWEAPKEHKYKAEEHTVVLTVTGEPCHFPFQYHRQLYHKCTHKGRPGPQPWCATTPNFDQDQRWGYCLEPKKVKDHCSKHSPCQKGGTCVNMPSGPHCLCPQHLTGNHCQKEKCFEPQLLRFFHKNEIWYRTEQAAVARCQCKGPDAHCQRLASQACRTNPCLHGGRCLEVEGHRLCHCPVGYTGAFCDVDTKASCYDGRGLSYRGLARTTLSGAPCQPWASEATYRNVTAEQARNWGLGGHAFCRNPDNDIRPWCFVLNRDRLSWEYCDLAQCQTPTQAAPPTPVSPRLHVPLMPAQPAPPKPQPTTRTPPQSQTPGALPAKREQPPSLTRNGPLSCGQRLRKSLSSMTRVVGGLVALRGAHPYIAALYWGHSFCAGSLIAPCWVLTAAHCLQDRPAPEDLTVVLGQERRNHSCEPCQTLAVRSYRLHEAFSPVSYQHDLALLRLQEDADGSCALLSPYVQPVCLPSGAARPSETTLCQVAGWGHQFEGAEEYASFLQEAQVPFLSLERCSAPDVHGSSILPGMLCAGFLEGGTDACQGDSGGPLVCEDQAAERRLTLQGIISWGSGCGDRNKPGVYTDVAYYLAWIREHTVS
Outline: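 Human FXIIa (stock 200 nM) was preincubated for 5 min with test compound or vehicle in Tris-HCl pH 7.4 with NaCl, 2.5 mM CaCl2, 0.1% PEG8000 and 0.02% Tween80 at 37 °C. Spectrozyme FXIIa (stock 5 mM) was then added. Twelve in-well concentrations (500–0.0025 μM) were tested. Residual activity was taken from the initial A405 rate, and a logistic fit gave IC50, efficacy and Hill slope (±1 S.E.).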

human plasma [1] = details: normal human plasma, positive controls; cited from earlier work
human plasma [2] = details: normal human plasma, positive controls; cited from earlier work; remark: listed apart in the source

decrease in the inhibition potency (human FXIIa; FXIIa IC50 relative to inhibitor 1)	DeltaY (efficacy of inhibition) (human FXIIa; human FXIIa)	HS (Hill slope) (human FXIIa; human FXIIa)	IC50 (human FXIIa; IC50, human FXIIa)	IC50 (human FXIIa; human FXIIa)	Compound	APTT (EC×1.5) (human plasma [1])	PT (EC×1.5) (human plasma [2])
77.5 fold	82.1 ± 8.1%	1.37 ± 0.69	–	–	CC(C)(C)c1ccc(C(=O)n2ncnc2N)cc1 [Inhibitor 3, (5-amino-1H-1,2,4-triazol-1-yl)(4-(tert-butyl)phenyl)methanone]	–	–
–	122.4 ± 23.4%	1.05 ± 0.55	699 µM	–	CC(C)(C)c1ccc(C(=O)n2nc(C(=O)O)nc2N)cc1 [Inhibitor 4, 5-amino-1-(4-(tert-butyl)benzoyl)-1H-1,2,4-triazole-3-carboxylic acid]	–	–
–	103 ± 5%	1.26 ± 0.27	–	340 ± 30.5 µM	CNC(=O)c1nc(N)n(C(=O)c2ccc(C(C)(C)C)cc2)n1 [Inhibitor 5, 5-amino-1-(4-(tert-butyl)benzoyl)-N-methyl-1-1H-1,2,4-triazole-3-carboxamide]	–	–
–	–	–	–	–	O=C(NC[C@H]1CN(c2ccc(N3CCOCC3=O)cc2)C(=O)O1)c1ccc(Cl)s1 [Rivaroxaban]	~0.06 µM	~0.08 µM

From paper PMC10249145 (Cardiovascular & hematological agents in medicinal chemistry, 2023)
